{
  "source": "ChEMBL document CHEMBL1149148",
  "about": "“Synthesis and structure-activity relationships of novel 7-substituted 1,4-dihydro-4-oxo-1-(2-thiazolyl)-1,8-naphthyridine-3-carboxylic acids as antitumor agents. Part 2” (J Med Chem, 2004)",
  "data": [
    {"test_system": "not listed separately", "test": "Solubility at pH 7.2", "assay_type": "physicochemical", "conditions": "buffer", "procedure,_shortened": "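Water solubility measured in pH 7.2 phosphate buffer, reported in mg/mL.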", "units": {"solubility": "µg/mL"}, "values": [
      {"smiles": "CN[C@H]1CN(c2ccc3c(=O)c(C(=O)O)cn(-c4nccs4)c3n2)C[C@@H]1OC.Cl", "note": "[listing 1 of 2 here]", "solubility": 23700},
      {"smiles": "C[C@H]1CN(c2ccc3c(=O)c(C(=O)O)cn(-c4nccs4)c3n2)C[C@@H]1N.Cl", "solubility": 17},
      {"smiles": "Cl.NC1CCN(c2ccc3c(=O)c(C(=O)O)cn(-c4nccs4)c3n2)C1", "note": "(centres undefined)", "solubility": 6.9},
      {"smiles": "CC1(N)CCN(c2ccc3c(=O)c(C(=O)O)cn(-c4nccs4)c3n2)C1.Cl", "note": "(centres undefined)", "solubility": 3.8},
      {"smiles": "CNC1CCN(c2ccc3c(=O)c(C(=O)O)cn(-c4nccs4)c3n2)C1.Cl", "note": "(centres undefined)", "solubility": 8},
      {"smiles": "CN[C@H]1CN(c2ccc3c(=O)c(C(=O)O)cn(-c4nccs4)c3n2)C[C@@H]1C.Cl", "solubility": 6.2},
      {"smiles": "CN[C@H]1CN(c2ccc3c(=O)c(C(=O)O)cn(-c4nccs4)c3n2)C[C@@H]1OC.Cl", "note": "[listing 2 of 2 here]", "solubility": 20100},
      {"smiles": "CN[C@@H]1CN(c2ccc3c(=O)c(C(=O)O)cn(-c4nccs4)c3n2)C[C@H]1OC.Cl", "solubility": 19800},
      {"smiles": "CNC1(C)CCN(c2ccc3c(=O)c(C(=O)O)cn(-c4nccs4)c3n2)C1.Cl", "note": "(centres undefined)", "solubility": 7.2},
      {"smiles": "CO[C@H]1CN(c2ccc3c(=O)c(C(=O)O)cn(-c4nccs4)c3n2)C[C@@H]1N.Cl", "solubility": 47}
    ]},
    {"test_system": "Mus musculus", "test": "Ratio of median survival time of treated mice (T) to that of median survival time of controls (C) in mice infected with p388 cells (in vivo) at a dose of 50 mg/kg", "assay_type": "functional", "conditions": "not given", "procedure,_shortened": "(§1)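 BDF1 mice implanted ip with 0.1 mL diluted ascites fluid carrying 10⁶ P388 leukemia cells. Dosing ip on days 1 and 5 after implantation. Test compounds were suspended in 0.4% CMC, and reference drugs were dissolved and diluted in distilled water. Seven mice per group. T/C (%) = median survival time of treated group / median survival time of control group × 100.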", "units": {"T/C": "%"}, "values": [
      {"smiles": "C[C@H]1CN(c2ccc3c(=O)c(C(=O)O)cn(-c4nccs4)c3n2)C[C@@H]1N.Cl", "T/C": 288},
      {"smiles": "Cl.NC1CCN(c2ccc3c(=O)c(C(=O)O)cn(-c4nccs4)c3n2)C1", "note": "(centres undefined)", "T/C": 125},
      {"smiles": "CC1(N)CCN(c2ccc3c(=O)c(C(=O)O)cn(-c4nccs4)c3n2)C1.Cl", "note": "(centres undefined)", "T/C": 138},
      {"smiles": "CNC1CCN(c2ccc3c(=O)c(C(=O)O)cn(-c4nccs4)c3n2)C1.Cl", "note": "(centres undefined)", "T/C": ">375"},
      {"smiles": "CN[C@H]1CN(c2ccc3c(=O)c(C(=O)O)cn(-c4nccs4)c3n2)C[C@@H]1C.Cl", "T/C": 75},
      {"smiles": "CN[C@H]1CN(c2ccc3c(=O)c(C(=O)O)cn(-c4nccs4)c3n2)C[C@@H]1OC.Cl", "note": "[listing 2 of 2 here]", "T/C": ">375"},
      {"smiles": "CNC1(C)CCN(c2ccc3c(=O)c(C(=O)O)cn(-c4nccs4)c3n2)C1.Cl", "note": "(centres undefined)", "T/C": 113},
      {"smiles": "CO[C@H]1CN(c2ccc3c(=O)c(C(=O)O)cn(-c4nccs4)c3n2)C[C@@H]1N.Cl", "T/C": 338}
    ]},
    {"test_system": "Mus musculus", "test": "Ratio of median survival time of treated mice (T) to that of median survival time of controls (C) in mice infected with p388 cells (in vivo) at a dose of 6.25 mg/kg", "assay_type": "functional", "conditions": "not given", "procedure,_shortened": "as §1", "units": {"T/C": "%"}, "values": [
      {"smiles": "CN[C@H]1CN(c2ccc3c(=O)c(C(=O)O)cn(-c4nccs4)c3n2)C[C@@H]1OC.Cl", "note": "[listing 1 of 2 here]", "T/C": 275},
      {"smiles": "CN[C@H]1CN(c2ccc3c(=O)c(C(=O)O)cn(-c4nccs4)c3n2)C[C@@H]1OC.Cl", "note": "[listing 2 of 2 here]", "T/C": 225},
      {"smiles": "CN[C@@H]1CN(c2ccc3c(=O)c(C(=O)O)cn(-c4nccs4)c3n2)C[C@H]1OC.Cl", "T/C": 188}
    ]},
    {"test_system": "Mus musculus", "test": "Ratio of median survival time of treated mice (T) to that of median survival time of controls (C) in mice infected with p388 cells (in vivo) at a dose of 0.78 mg/kg", "assay_type": "functional", "conditions": "not given", "procedure,_shortened": "as §1", "units": {"T/C": "%"}, "values": [
      {"smiles": "CN[C@H]1CN(c2ccc3c(=O)c(C(=O)O)cn(-c4nccs4)c3n2)C[C@@H]1OC.Cl", "note": "[listing 1 of 2 here]", "T/C": 150},
      {"smiles": "CN[C@H]1CN(c2ccc3c(=O)c(C(=O)O)cn(-c4nccs4)c3n2)C[C@@H]1OC.Cl", "note": "[listing 2 of 2 here]", "T/C": 150},
      {"smiles": "CN[C@@H]1CN(c2ccc3c(=O)c(C(=O)O)cn(-c4nccs4)c3n2)C[C@H]1OC.Cl", "T/C": 125}
    ]},
    {"test_system": "Mus musculus", "test": "Ratio of median survival time of treated mice (T) to that of median survival time of controls (C) in mice infected with p388 cells (in vivo) at a dose of 1.56 mg/kg", "assay_type": "functional", "conditions": "not given", "procedure,_shortened": "as §1", "units": {"T/C": "%"}, "values": [
      {"smiles": "CN[C@H]1CN(c2ccc3c(=O)c(C(=O)O)cn(-c4nccs4)c3n2)C[C@@H]1OC.Cl", "note": "[listing 1 of 2 here]", "T/C": 188},
      {"smiles": "CN[C@@H]1CN(c2ccc3c(=O)c(C(=O)O)cn(-c4nccs4)c3n2)C[C@H]1OC.Cl", "T/C": 125}
    ]},
    {"test_system": "Mus musculus", "test": "Ratio of median survival time of treated mice (T) to that of median survival time of controls (C) in mice infected with p388 cells (in vivo) at a dose of 12.5 mg/kg", "assay_type": "functional", "conditions": "not given", "procedure,_shortened": "as §1", "units": {"T/C": "%"}, "values": [
      {"smiles": "CN[C@H]1CN(c2ccc3c(=O)c(C(=O)O)cn(-c4nccs4)c3n2)C[C@@H]1OC.Cl", "note": "[listing 1 of 2 here]", "T/C": ">375"},
      {"smiles": "C[C@H]1CN(c2ccc3c(=O)c(C(=O)O)cn(-c4nccs4)c3n2)C[C@@H]1N.Cl", "T/C": 200},
      {"smiles": "Cl.NC1CCN(c2ccc3c(=O)c(C(=O)O)cn(-c4nccs4)c3n2)C1", "note": "(centres undefined)", "T/C": 275},
      {"smiles": "CC1(N)CCN(c2ccc3c(=O)c(C(=O)O)cn(-c4nccs4)c3n2)C1.Cl", "note": "(centres undefined)", "T/C": 213},
      {"smiles": "CNC1CCN(c2ccc3c(=O)c(C(=O)O)cn(-c4nccs4)c3n2)C1.Cl", "note": "(centres undefined)", "T/C": 300},
      {"smiles": "CN[C@H]1CN(c2ccc3c(=O)c(C(=O)O)cn(-c4nccs4)c3n2)C[C@@H]1C.Cl", "T/C": 288},
      {"smiles": "CN[C@H]1CN(c2ccc3c(=O)c(C(=O)O)cn(-c4nccs4)c3n2)C[C@@H]1OC.Cl", "note": "[listing 2 of 2 here]", "T/C": 250},
      {"smiles": "CN[C@@H]1CN(c2ccc3c(=O)c(C(=O)O)cn(-c4nccs4)c3n2)C[C@H]1OC.Cl", "T/C": 238},
      {"smiles": "CNC1(C)CCN(c2ccc3c(=O)c(C(=O)O)cn(-c4nccs4)c3n2)C1.Cl", "note": "(centres undefined)", "T/C": 225},
      {"smiles": "CO[C@H]1CN(c2ccc3c(=O)c(C(=O)O)cn(-c4nccs4)c3n2)C[C@@H]1N.Cl", "T/C": 238}
    ]},
    {"test_system": "Mus musculus", "test": "Ratio of median survival time of treated mice (T) to that of median survival time of controls (C) in mice infected with p388 cells (in vivo) at a dose of 25 mg/kg", "assay_type": "functional", "conditions": "not given", "procedure,_shortened": "as §1", "units": {"T/C": "%"}, "values": [
      {"smiles": "CN[C@H]1CN(c2ccc3c(=O)c(C(=O)O)cn(-c4nccs4)c3n2)C[C@@H]1OC.Cl", "note": "[listing 1 of 2 here]", "T/C": ">375"},
      {"smiles": "CN[C@H]1CN(c2ccc3c(=O)c(C(=O)O)cn(-c4nccs4)c3n2)C[C@@H]1OC.Cl", "note": "[listing 2 of 2 here]", "T/C": 300},
      {"smiles": "CN[C@@H]1CN(c2ccc3c(=O)c(C(=O)O)cn(-c4nccs4)c3n2)C[C@H]1OC.Cl", "T/C": 300}
    ]},
    {"test_system": "Mus musculus", "test": "Ratio of median survival time of treated mice (T) to that of median survival time of controls (C) in mice infected with p388 cells (in vivo) at a dose of 3.13 mg/kg", "assay_type": "functional", "conditions": "not given", "procedure,_shortened": "as §1", "units": {"T/C": "%"}, "values": [
      {"smiles": "CN[C@H]1CN(c2ccc3c(=O)c(C(=O)O)cn(-c4nccs4)c3n2)C[C@@H]1OC.Cl", "note": "[listing 1 of 2 here]", "T/C": 225},
      {"smiles": "C[C@H]1CN(c2ccc3c(=O)c(C(=O)O)cn(-c4nccs4)c3n2)C[C@@H]1N.Cl", "T/C": 175},
      {"smiles": "Cl.NC1CCN(c2ccc3c(=O)c(C(=O)O)cn(-c4nccs4)c3n2)C1", "note": "(centres undefined)", "T/C": 188},
      {"smiles": "CC1(N)CCN(c2ccc3c(=O)c(C(=O)O)cn(-c4nccs4)c3n2)C1.Cl", "note": "(centres undefined)", "T/C": 150},
      {"smiles": "CNC1CCN(c2ccc3c(=O)c(C(=O)O)cn(-c4nccs4)c3n2)C1.Cl", "note": "(centres undefined)", "T/C": 200},
      {"smiles": "CN[C@H]1CN(c2ccc3c(=O)c(C(=O)O)cn(-c4nccs4)c3n2)C[C@@H]1C.Cl", "T/C": 188},
      {"smiles": "CN[C@H]1CN(c2ccc3c(=O)c(C(=O)O)cn(-c4nccs4)c3n2)C[C@@H]1OC.Cl", "note": "[listing 2 of 2 here]", "T/C": 200},
      {"smiles": "CN[C@@H]1CN(c2ccc3c(=O)c(C(=O)O)cn(-c4nccs4)c3n2)C[C@H]1OC.Cl", "T/C": 163},
      {"smiles": "CNC1(C)CCN(c2ccc3c(=O)c(C(=O)O)cn(-c4nccs4)c3n2)C1.Cl", "note": "(centres undefined)", "T/C": 163},
      {"smiles": "CO[C@H]1CN(c2ccc3c(=O)c(C(=O)O)cn(-c4nccs4)c3n2)C[C@@H]1N.Cl", "T/C": 163}
    ]},
    {"test_system": "P388", "test": "Cytotoxic activity against murine P388 leukemia cells", "assay_type": "functional, cell-based", "conditions": "Mus musculus", "units": {"IC50": "µg/mL"}, "values": [
      {"smiles": "CN[C@H]1CN(c2ccc3c(=O)c(C(=O)O)cn(-c4nccs4)c3n2)C[C@@H]1OC.Cl", "note": "[listing 1 of 2 here]", "IC50": 0.0075},
      {"smiles": "C[C@H]1CN(c2ccc3c(=O)c(C(=O)O)cn(-c4nccs4)c3n2)C[C@@H]1N.Cl", "IC50": 0.0096},
      {"smiles": "Cl.NC1CCN(c2ccc3c(=O)c(C(=O)O)cn(-c4nccs4)c3n2)C1", "note": "(centres undefined)", "IC50": 0.01},
      {"smiles": "CC1(N)CCN(c2ccc3c(=O)c(C(=O)O)cn(-c4nccs4)c3n2)C1.Cl", "note": "(centres undefined)", "IC50": 0.019},
      {"smiles": "CNC1CCN(c2ccc3c(=O)c(C(=O)O)cn(-c4nccs4)c3n2)C1.Cl", "note": "(centres undefined)", "IC50": 0.01},
      {"smiles": "CN[C@H]1CN(c2ccc3c(=O)c(C(=O)O)cn(-c4nccs4)c3n2)C[C@@H]1C.Cl", "IC50": 0.012},
      {"smiles": "CN[C@H]1CN(c2ccc3c(=O)c(C(=O)O)cn(-c4nccs4)c3n2)C[C@@H]1OC.Cl", "note": "[listing 2 of 2 here]", "IC50": 0.01},
      {"smiles": "CN[C@@H]1CN(c2ccc3c(=O)c(C(=O)O)cn(-c4nccs4)c3n2)C[C@H]1OC.Cl", "IC50": 0.021},
      {"smiles": "CNC1(C)CCN(c2ccc3c(=O)c(C(=O)O)cn(-c4nccs4)c3n2)C1.Cl", "note": "(centres undefined)", "IC50": 0.018},
      {"smiles": "CO[C@H]1CN(c2ccc3c(=O)c(C(=O)O)cn(-c4nccs4)c3n2)C[C@@H]1N.Cl", "IC50": 0.018}
    ]}
  ]
}
